What is called MIC is the lowest concentration found to suppress growth.

From ChEMBL document CHEMBL4732030, “Aloe-emodin derived azoles as a new structural type of potential antibacterial agents: design, synthesis, and evaluation of the action on membrane, DNA, and MRSA DNA isomerase” (RSC Med Chem, 2021) come the findings set out here.

Common to all, as to type: functional
The test system of test [1] is Pseudomonas aeruginosa. The experiment in a line: Antibacterial activity against Pseudomonas aeruginosa assessed as inhibition of bacterial growth after 24 hrs by microbroth dilution method. The procedure, abridged:
(§1)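 Bacterial inoculum set to 1×10^5 CFU with sterile saline. Test agents and reference drugs, from DMSO stocks, diluted in Mueller-Hinton broth to 512, 256, 128, 64, 32, 16, 8, 4, 2, 1 and 0.5 µg/mL. Inoculated dilutions incubated 37 °C for 24 h.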

Test [2] concerns Escherichia coli. The experiment in a line: Antibacterial activity against Escherichia coli ATCC 25922 assessed as inhibition of bacterial growth after 24 hrs by microbroth dilution method. An outline of the steps: as §1
For orientation: Dilution methods test growth across graded concentrations, often in twofold steps.

Another test relates to Acinetobacter baumannii. Briefly: Antibacterial activity against Acinetobacter baumannii assessed as inhibition of bacterial growth after 24 hrs by microbroth dilution method. An outline of the steps:
as §1

Test [3] has as its system Staphylococcus aureus. The experiment in a line: Antibacterial activity against Staphylococcus aureus ATCC 25923 assessed as inhibition of bacterial growth after 24 hrs by microbroth dilution method. The procedure, abridged:
as §1

Another test relates to Enterococcus faecalis. Briefly: Antibacterial activity against Enterococcus faecalis assessed as inhibition of bacterial growth after 24 hrs by microbroth dilution method. An outline of the steps: as §1
Test [4] relates to Staphylococcus aureus. Briefly: Antibacterial activity against Staphylococcus aureus assessed as inhibition of bacterial growth after 24 hrs by microbroth dilution method. An outline of the steps:
as §1

For test [5], the system named is Pseudomonas aeruginosa. The experiment in a line: Antibacterial activity against Pseudomonas aeruginosa ATCC 27853 assessed as inhibition of bacterial growth after 24 hrs by microbroth dilution method. The procedure, abridged: as §1
The subject of test [6] is Staphylococcus aureus. The experiment in a line: Antibacterial activity against methicillin resistant Staphylococcus aureus assessed as inhibition of bacterial growth after 24 hrs by microbroth dilution method. The procedure, abridged:
(§2)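 Inoculum adjusted in sterile saline to 1×10^5 CFU. Compounds dissolved in DMSO as stock, then diluted in Mueller-Hinton broth as a two-fold series from 512 to 0.5 µg/mL (11 levels). Inoculated dilutions incubated at 37 °C for 24 h, and the MIC recorded.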

For test [7], the system named is Escherichia coli. Briefly: Antibacterial activity against Escherichia coli assessed as inhibition of bacterial growth after 24 hrs by microbroth dilution method. An outline of the steps:
as §1

The test system of test [8] is Staphylococcus aureus. The experiment in a line: Antibacterial activity against Staphylococcus aureus ATCC 29213 assessed as inhibition of bacterial growth after 24 hrs by microbroth dilution method. An outline of the steps: as §2
Another test relates to Klebsiella pneumoniae. Briefly: Antibacterial activity against Klebsiella pneumoniae assessed as inhibition of bacterial growth after 24 hrs by microbroth dilution method. The procedure, abridged: as §1

SMILES strings stand for the structures. ≈ marks a conversion by molar mass, not a printed value.

Turning to `O=C1c2cccc(O)c2C(=O)c2c(O)cc(Cn3cnc4cc([N+](=O)[O-])ccc43)cc21`, the MIC with Pseudomonas aeruginosa [1] was 32 mg/L (≈ 77 µM); in the test with Escherichia coli [2], 32 mg/L (≈ 77 µM); in the test with Acinetobacter baumannii it was 32 mg/L (≈ 77 µM); in the test on Staphylococcus aureus [3], 64 mg/L (≈ 154 µM); with Enterococcus faecalis it was 16 mg/L (≈ 38.5 µM); in the test with Staphylococcus aureus [4], 32 mg/L (≈ 77 µM). The minimum inhibitory concentration (MIC) is 32 mg/L (≈ 77 µM) in the test with Pseudomonas aeruginosa [5]; 64 mg/L (≈ 154 µM) in the test on Staphylococcus aureus [6]; 64 mg/L (≈ 154 µM) with Escherichia coli [7]; 32 mg/L (≈ 77 µM) in the test with Staphylococcus aureus [8]; 64 mg/L (≈ 154 µM) with Klebsiella pneumoniae.
Consider `O=C1c2cccc(O)c2C(=O)c2c(O)cc(Cn3c4ccccc4c4ccccc43)cc21`, for which the MIC with Pseudomonas aeruginosa [1] was determined as 64 mg/L (≈ 153 µM); in the test with Escherichia coli [2] it was 64 mg/L (≈ 153 µM); in the test on Acinetobacter baumannii, 64 mg/L (≈ 153 µM); in the test on Staphylococcus aureus [3], 16 mg/L (≈ 38.1 µM); with Enterococcus faecalis, 128 mg/L (≈ 305 µM); in the test on Staphylococcus aureus [4] it was 8 mg/L (≈ 19.1 µM). Further, the MIC in the test with Pseudomonas aeruginosa [5] was 64 mg/L (≈ 153 µM); in the test on Staphylococcus aureus [6], 32 mg/L (≈ 76.3 µM); with Escherichia coli [7], 128 mg/L (≈ 305 µM); with Staphylococcus aureus [8] it was 32 mg/L (≈ 76.3 µM); in the test on Klebsiella pneumoniae it was 128 mg/L (≈ 305 µM).
Take `O=C1c2cccc(O)c2C(=O)c2c(O)cc(CCl)cc21`: the MIC with Pseudomonas aeruginosa [1] stood at 64 mg/L (≈ 222 µM); with Escherichia coli [2], 32 mg/L (≈ 111 µM); in the test with Acinetobacter baumannii it was 64 mg/L (≈ 222 µM); with Staphylococcus aureus [3] it was 64 mg/L (≈ 222 µM); with Enterococcus faecalis it was 256 mg/L (≈ 887 µM); with Staphylococcus aureus [4] it was 64 mg/L (≈ 222 µM). Further, the MIC came out at 32 mg/L (≈ 111 µM) in the test with Pseudomonas aeruginosa [5]; 32 mg/L (≈ 111 µM) in the test on Staphylococcus aureus [6]; 128 mg/L (≈ 443 µM) in the test on Escherichia coli [7]; 128 mg/L (≈ 443 µM) with Staphylococcus aureus [8]; 32 mg/L (≈ 111 µM) in the test on Klebsiella pneumoniae.
In the case of `O=C1c2cccc(O)c2C(=O)c2c(O)cc(Cn3cnc([N+](=O)[O-])c3)cc21`, the MIC stood at 64 mg/L (≈ 175 µM) in the test with Pseudomonas aeruginosa [1]; 32 mg/L (≈ 87.6 µM) in the test with Escherichia coli [2]; 32 mg/L (≈ 87.6 µM) with Acinetobacter baumannii; 16 mg/L (≈ 43.8 µM) with Staphylococcus aureus [3]; 128 mg/L (≈ 350 µM) in the test on Enterococcus faecalis; 16 mg/L (≈ 43.8 µM) with Staphylococcus aureus [4]. Besides, the MIC was found to be 32 mg/L (≈ 87.6 µM) with Pseudomonas aeruginosa [5]; 64 mg/L (≈ 175 µM) in the test on Staphylococcus aureus [6]; 64 mg/L (≈ 175 µM) in the test with Escherichia coli [7]; 16 mg/L (≈ 43.8 µM) in the test with Staphylococcus aureus [8]; 128 mg/L (≈ 350 µM) in the test with Klebsiella pneumoniae.
In the case of `Cc1ccc2c(c1)ncn2Cc1cc(O)c2c(c1)C(=O)c1cccc(O)c1C2=O`, the MIC is 32 mg/L (≈ 83.2 µM) in the test with Pseudomonas aeruginosa [1]; 32 mg/L (≈ 83.2 µM) in the test on Escherichia coli [2]; 64 mg/L (≈ 166 µM) in the test on Acinetobacter baumannii; 32 mg/L (≈ 83.2 µM) in the test on Staphylococcus aureus [3]; 32 mg/L (≈ 83.2 µM) in the test on Enterococcus faecalis; 32 mg/L (≈ 83.2 µM) in the test on Staphylococcus aureus [4]. Besides, the MIC amounted to 64 mg/L (≈ 166 µM) in the test on Pseudomonas aeruginosa [5]; 64 mg/L (≈ 166 µM) with Staphylococcus aureus [6]; 64 mg/L (≈ 166 µM) with Escherichia coli [7]; 32 mg/L (≈ 83.2 µM) with Staphylococcus aureus [8]; 64 mg/L (≈ 166 µM) in the test on Klebsiella pneumoniae.
Consider `Cn1ccnc1SCc1cc(O)c2c(c1)C(=O)c1cccc(O)c1C2=O`, for which the minimal inhibitory concentration (MIC) with Pseudomonas aeruginosa [1] amounted to 128 mg/L (≈ 349 µM); in the test with Escherichia coli [2], 128 mg/L (≈ 349 µM); in the test with Acinetobacter baumannii, 32 mg/L (≈ 87.3 µM); with Staphylococcus aureus [3] it was 256 mg/L (≈ 699 µM); in the test on Enterococcus faecalis, 128 mg/L (≈ 349 µM); in the test with Staphylococcus aureus [4], 128 mg/L (≈ 349 µM). For the same compound, the minimal inhibitory concentration (MIC) with Pseudomonas aeruginosa [5] came out at 64 mg/L (≈ 175 µM); in the test with Staphylococcus aureus [6], 128 mg/L (≈ 349 µM); with Escherichia coli [7], 128 mg/L (≈ 349 µM); with Staphylococcus aureus [8], 128 mg/L (≈ 349 µM); in the test on Klebsiella pneumoniae, 128 mg/L (≈ 349 µM).
Regarding `O=C1c2cccc(O)c2C(=O)c2c(O)cc(Cn3cnc4ccccc43)cc21`, the MIC was found to be 64 mg/L (≈ 173 µM) in the test with Pseudomonas aeruginosa [1]; 16 mg/L (≈ 43.2 µM) in the test on Escherichia coli [2]; 32 mg/L (≈ 86.4 µM) in the test on Acinetobacter baumannii; 8 mg/L (≈ 21.6 µM) with Staphylococcus aureus [3]; 16 mg/L (≈ 43.2 µM) in the test with Enterococcus faecalis; 32 mg/L (≈ 86.4 µM) with Staphylococcus aureus [4]. In addition, the MIC with Pseudomonas aeruginosa [5] worked out at 32 mg/L (≈ 86.4 µM); in the test on Staphylococcus aureus [6] it was 32 mg/L (≈ 86.4 µM); with Escherichia coli [7], 32 mg/L (≈ 86.4 µM); with Staphylococcus aureus [8], 32 mg/L (≈ 86.4 µM); with Klebsiella pneumoniae, 64 mg/L (≈ 173 µM).
In the case of `O=C1c2cccc(O)c2C(=O)c2c(O)cc(CSc3nnc[nH]3)cc21`, the minimal inhibitory concentration (MIC) with Pseudomonas aeruginosa [1] is 32 mg/L (≈ 90.6 µM); in the test on Escherichia coli [2], 64 mg/L (≈ 181 µM); with Acinetobacter baumannii, 64 mg/L (≈ 181 µM); in the test with Staphylococcus aureus [3], 16 mg/L (≈ 45.3 µM); in the test on Enterococcus faecalis, 128 mg/L (≈ 362 µM); in the test on Staphylococcus aureus [4], 16 mg/L (≈ 45.3 µM). For the same compound, the minimal inhibitory concentration (MIC) with Pseudomonas aeruginosa [5] was 64 mg/L (≈ 181 µM); with Staphylococcus aureus [6], 64 mg/L (≈ 181 µM); with Escherichia coli [7] it was 128 mg/L (≈ 362 µM); with Staphylococcus aureus [8] it was 16 mg/L (≈ 45.3 µM); in the test with Klebsiella pneumoniae, 64 mg/L (≈ 181 µM).
